Experimental findings from ChEMBL document CHEMBL2176896, “Phthalazine derivatives containing imidazole rings behave as Fe-SOD inhibitors and show remarkable anti-T. cruzi activity in immunodeficient-mouse mode of infection” (J Med Chem, 2012) are described below.

The subject of data set [1] is Trypanosoma cruzi. In words: Antitrypanosomal activity against Trypanosoma cruzi IRHOD/VO/2008/SN3 metacyclic forms infected in african green monkey Vero cells assessed as inhibition of infection rate at IC25 level 0.5 to 10 days. The data set is classed as functional. In short, it runs like this:
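Vero cells in RPMI infected with metacyclic forms at 10:1. Compounds added at IC25 immediately after infection for 12 h at 37 °C, 5% CO2, then washed off. Cultures grown 10 days with fresh medium every 48 h. Giemsa slides scored for % infected cells and amastigotes per cell (>100 cells); trypomastigotes in medium counted. Mean of four.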

The nature of data set [2]: Toxicity against african green monkey Vero cells. In kind it is cell-based, Chlorocebus sabaeus.
Data set [3] has as its system Trypanosoma cruzi. As to the kind of experiment: Inhibition of Trypanosoma cruzi IRHOD/VO/2008/SN3 epimastigotes Iron superoxide dismutase at 50 uM by spectrophotometry. In short, it runs like this:
(§1)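 Enzyme from sonicated parasites in STE buffer, pH 7.8, or human erythrocyte CuZn-SOD. Activity measured as NBT reduction by superoxide (Beyer–Fridovich): methionine, NBT, Triton X-100 and riboflavin, with A560 read before and after 10 min of light. Compounds tested at 1–100 μM. Mean of five; IC50 by linear regression from Kc.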

Data set [4] relates to Trypanosoma cruzi. In words: Effect on glucose metabolism in Trypanosoma cruzi IRHOD/VO/2008/SN3 epimastigotes assessed as excreted L-lactate level at IC25 level incubated for 96 hrs at 28 degC by [1H]NMR spectroscopy.
In data set [5] the test system is Trypanosoma cruzi. In words: Toxicity in Trypanosoma cruzi IRHOD/VO/2008/SN3 metacyclic forms infected BALB/c mouse model of acute Chagas disease assessed as mortality incidence at 5 mg/kg/day, ip administered for 5 consecutive days starting on day 7 post infection until day 12 post infection and measured 40 days post infection. In kind it is organism-based. On the set-up: route intraperitoneal. To be noted: in vivo, 960 h. The gist of the method: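 Female BALB/c mice (6–8 wk, 25–30 g), six per group, were infected ip with 5 × 10^5 metacyclic trypomastigotes from infected mouse blood. Once infection was confirmed, compound was given ip daily on days 7–12 pi. An infected untreated group served as control. Deaths were recorded during treatment, and parasitemia was counted in mandibular-vein blood every 3 days up to day 40 pi.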

Data set [6] has as its system Trypanosoma cruzi. In words: Effect on glucose metabolism in Trypanosoma cruzi IRHOD/VO/2008/SN3 epimastigotes assessed as excreted L-alanine level at IC25 level incubated for 96 hrs at 28 degC by [1H]NMR spectroscopy.
The test system of data set [7] is Trypanosoma cruzi. As to the kind of experiment: Effect on glucose metabolism in Trypanosoma cruzi IRHOD/VO/2008/SN3 epimastigotes assessed as excreted ethanol level at IC25 level incubated for 96 hrs at 28 degC by [1H]NMR spectroscopy.
For data set [8], the system named is Trypanosoma cruzi. As to the kind of experiment: Antitrypanosomal activity against Trypanosoma cruzi IRHOD/VO/2008/SN3 metacyclic forms infected in BALB/c mouse model of acute Chagas disease assessed as reduction parasitemia at 15 mg/kg/day, ip administered for 5 consecutive days starting on day 7 post infection until day 12 post infection and measured on day 40 post infection. In kind it is functional. On the set-up: scale not given: the % may be the effect or the level left. The note with it: route intraperitoneal. In short, it runs like this: (§2)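 Groups of six female BALB/c mice (6–8 weeks, 25–30 g) inoculated ip with 5 × 10^5 metacyclic trypomastigotes. Dosed ip at 5 or 15 mg/kg/day on days 7–12 pi; untreated infected controls. Mandibular-vein blood (5 μL in 495 μL PBS) counted every 3 days for 40 days in a Neubauer chamber, as parasites/mL.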

Data set [9] can be described thus: Selectivity index, ratio of IC50 for SOD1 in human erythrocytes to IC50 for Trypanosoma cruzi IRHOD/VO/2008/SN3 epimastigotes Iron superoxide dismutase. In kind it is cell-based.
The subject of data set [10] is Trypanosoma cruzi. In words: Antitrypanosomal activity against Trypanosoma cruzi IRHOD/VO/2008/SN3 metacyclic forms infected in BALB/c mouse model of chronic Chagas disease subjected to 3 cycles of immunosuppression with 50 mg/kg cyclophosphamide monohydrate for 3 consecutive weeks assessed as change in IgG absorbance level at 5 mg/kg/day, ip administered for 5 consecutive days starting on day 7 post infection until day 12 post infection and measured on day 150 post infection by ELISA. In kind it is functional. The gist of the method:
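Infected, treated mice (ip 5 or 15 mg/kg/day, days 7–12 pi) kept to day 120. Half then given three 4-day cycles of cyclophosphamide at 50 mg/kg with 3-day gaps; the rest left untreated. Serum IgG measured by ELISA on parasite-excreted Fe-SOD antigen: 1:100 serum, anti-IgG peroxidase 1:1000, OPD, A492, in triplicate. Reported as immunosuppressed minus non-immunosuppressed OD.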
For orientation: An ELISA detects its analyte on a solid surface through an enzyme-linked reagent.

The test system of data set [11] is Trypanosoma cruzi. In words: Antitrypanosomal activity against Trypanosoma cruzi IRHOD/VO/2008/SN3 metacyclic forms infected in BALB/c mouse model of acute Chagas disease assessed as reduction in parasitemia level at 15 mg/kg/day, ip administered for 5 consecutive days starting on day 7 post infection until day 12 post infection and measured on day 15 post infection relative to untreated control. In kind it is functional. Also on record: scale not given: the % may be the effect or the level left. The note with it: route intraperitoneal. The gist of the method:
as §2

For data set [12], the system named is Trypanosoma cruzi. In words: Antitrypanosomal activity against Trypanosoma cruzi IRHOD/VO/2008/SN3 intracellular amastigotes infected in african green monkey Vero cells incubated for 72 hrs. The note with it: IRHOD/VO/2008/SN3, Vero. In kind it is functional, organism-based. In short, it runs like this: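 Vero cells (1 × 10^4/well) grown 2 days on coverslips, then infected with metacyclic forms at 10:1 for 24 h at 37 °C. Extracellular parasites washed off. Compounds at 1–100 μM for 72 h in RPMI with 10% FBS. Amastigotes counted on methanol-fixed, Giemsa-stained slides against untreated cultures. Mean of four determinations; IC50.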

For data set [13], the target named is Superoxide dismutase [Cu-Zn] (Homo sapiens, UniProt P00441). As to the kind of experiment: Inhibition of SOD1 in human erythrocytes by spectrophotometry. The data set is classed as cell-based. The gist of the method: as §1
Sequence of Superoxide dismutase [Cu-Zn] (P00441 whole entry): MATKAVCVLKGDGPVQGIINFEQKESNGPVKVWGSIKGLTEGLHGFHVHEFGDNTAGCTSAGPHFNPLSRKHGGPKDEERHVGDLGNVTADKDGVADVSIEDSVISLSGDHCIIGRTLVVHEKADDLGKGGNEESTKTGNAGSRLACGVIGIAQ

As for `Clc1nnc(NCCc2c[nH]cn2)c2ccccc12`, in data set [1], the inhibition (INH) stood at 83.9%. Also, the figures for the IC50 in data set [2], in data set [12] and in [13] were 427 µM, 9.4 µM and 71.5 µM, respectively. The same compound came in with an inhibition in [3] of 100%. In addition, the Activity was -33% in data set [4]; “Non-toxic” in [5]; -13% in [6]; -12% in data set [7]; 74% in data set [8]; 59% in data set [11]. In addition, the Ratio IC50 in data set [9] was determined as 5.5. Moreover, in data set [10], the deltaA is on record as 0.0103.
For the compound `Clc1nnc(NCCCn2ccnc2)c2ccccc12`, in [1], the “inhibition (INH)” value is on record as 80.3%. For the same compound, the IC50 in [2] came out at 437 µM; in [12], 8.9 µM; in data set [13], 83.1 µM. The inhibition in data set [3] was found to be 100%. For the same compound, the Activity in data set [4] is given as -38%; in [5], “Non-toxic”; in data set [6] it was -27%; in data set [7], -16%; in data set [8], 61%; in [11] it was 64%. The Ratio IC50 in data set [9] amounted to 5.8. Further, the deltaA in data set [10] was 0.0143.

A word on the IC50: it is the concentration at which inhibition is half-maximal. In general, inhibition refers to how much of the control response was suppressed.
